In brackets after ≈: the same amount, converted by molar mass.
How the values were obtained:
Assay type in all cases: functional
[1] = test system: Nakaseomyces glabratus; test: Antifungal activity against Candida glabrata HO3 after 48 hrs by agar well diffusion technique
[2] = test system: Nakaseomyces glabratus; test: Antifungal activity against Candida glabrata HO3 at 250 ug/ml after 48 hrs by agar well diffusion technique; conditions: read-out: IZ
[3] = test system: Candida albicans; test: Antifungal activity against Candida albicans at 250 ug/ml after 48 hrs by agar well diffusion technique; conditions: read-out: IZ
[4] = test system: Escherichia coli; test: Antibacterial activity against Escherichia coli ESS 2231 at 250 ug/ml after 48 hrs by agar well diffusion technique; conditions: read-out: IZ
Procedure, shortened: (§1)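 Cup-plate agar well diffusion on nutrient agar, set for 1–1.5 h. Cups of 10 mm were bored with a sterile cork borer, and test solution was added by sterile syringe. Plates were incubated at 37 °C for 48 h. The read-out was inhibition zone diameter in mm, graded 0–6 mild, 7–13 moderate and 14–26 efficacy. Ciprofloxacin was the standard; 10% DMSO served as solvent control.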

[5] = test system: Aspergillus fumigatus; test: Antifungal activity against Aspergillus fumigatus at 250 ug/ml after 48 hrs by agar well diffusion technique; conditions: read-out: IZ; procedure, shortened: as §1
[6] = test system: Klebsiella pneumoniae; test: Antibacterial activity against Klebsiella pneumoniae at 250 ug/ml after 48 hrs by agar well diffusion technique; conditions: read-out: IZ; procedure, shortened: as §1
[7] = test system: Staphylococcus aureus; test: Antibacterial activity against Staphylococcus aureus 209p at 250 ug/ml after 48 hrs by agar well diffusion technique; conditions: read-out: IZ; procedure, shortened: as §1
[8] = test system: Candida albicans; test: Antifungal activity against Candida albicans after 48 hrs by agar well diffusion technique
[9] = test system: Proteus vulgaris; test: Antibacterial activity against Proteus vulgaris at 250 ug/ml after 48 hrs by agar well diffusion technique; conditions: read-out: IZ; procedure, shortened: as §1
[10] = test system: Pichia kudriavzevii; test: Antifungal activity against Candida krusei GO3 after 48 hrs by agar well diffusion technique
[11] = test system: Pichia kudriavzevii; test: Antifungal activity against Candida krusei GO3 at 250 ug/ml after 48 hrs by agar well diffusion technique; conditions: read-out: IZ

SMILES | MIC50 [1] | zone of inhibition at 250 µg/mL [2] | zone of inhibition at 250 µg/mL [3] | zone of inhibition at 250 µg/mL [4] | zone of inhibition at 250 µg/mL [5] | zone of inhibition at 250 µg/mL [6] | zone of inhibition at 250 µg/mL [7] | MIC50 [8] | zone of inhibition at 250 µg/mL [9] | MIC50 [10] | zone of inhibition at 250 µg/mL [11]
O=C(/C=C/C=C/c1ccccc1)c1ccc(N2CCNCC2)cc1 | 75 µg/mL (≈ 236 µM) | 6 mm | 9 mm | 16 mm | 14 mm | 5 mm | 10 mm | 90 µg/mL (≈ 283 µM) | 8 mm | 60 µg/mL (≈ 188 µM) | 14 mm
O=C(/C=C/c1ccccc1)c1ccc(N2CCNCC2)cc1 | 7.57 µg/mL (≈ 25.9 µM) | 24 mm | 24 mm | 24 mm | 22 mm | 18 mm | 22 mm | 4.56 µg/mL (≈ 15.6 µM) | 20 mm | 5.38 µg/mL (≈ 18.4 µM) | 24 mm
O=C(/C=C/c1ccccc1)c1cc(Cl)sc1Cl | 4.65 µg/mL (≈ 16.4 µM) | 26 mm | 26 mm | 20 mm | 24 mm | 18 mm | 18 mm | 2.22 µg/mL (≈ 7.84 µM) | 22 mm | 3.17 µg/mL (≈ 11.2 µM) | 26 mm
Cc1cccc(/C=C/C(=O)c2ccc(N3CCNCC3)cc2)c1 | 9.94 µg/mL (≈ 32.4 µM) | 22 mm | 16 mm | 22 mm | 20 mm | 16 mm | 24 mm | 6.89 µg/mL (≈ 22.5 µM) | 20 mm | 5.69 µg/mL (≈ 18.6 µM) | 24 mm
Cc1ccc(/C=C/C(=O)c2ccc(N3CCNCC3)cc2)cc1 | 7.66 µg/mL (≈ 25 µM) | 24 mm | 22 mm | 14 mm | 18 mm | 14 mm | 16 mm | 8.75 µg/mL (≈ 28.6 µM) | 14 mm | 7.02 µg/mL (≈ 22.9 µM) | 22 mm
COc1ccc(/C=C/C(=O)c2cc(Cl)sc2Cl)cc1 | 16.4 µg/mL (≈ 52.3 µM) | 18 mm | 20 mm | 18 mm | 22 mm | 16 mm | 14 mm | 5 µg/mL (≈ 16 µM) | 14 mm | 18.2 µg/mL (≈ 58 µM) | 18 mm
O=C(/C=C/c1ccc(Cl)cc1)c1cc(Cl)sc1Cl | 40 µg/mL (≈ 126 µM) | 14 mm | 24 mm | 16 mm | 18 mm | 8 mm | 14 mm | 4.65 µg/mL (≈ 14.6 µM) | 14 mm | 70 µg/mL (≈ 220 µM) | 22 mm
COc1ccc(/C=C/C(=O)c2ccc(N3CCNCC3)cc2)cc1 | 16.2 µg/mL (≈ 50.4 µM) | 18 mm | 22 mm | 22 mm | 18 mm | 16 mm | 24 mm | 9.12 µg/mL (≈ 28.3 µM) | 14 mm | 50 µg/mL (≈ 155 µM) | 14 mm
COc1cc(/C=C/C(=O)c2ccc(N3CCNCC3)cc2)cc(OC)c1OC | 60 µg/mL (≈ 157 µM) | 9 mm | 9 mm | 8 mm | 12 mm | 9 mm | 6 mm | 65 µg/mL (≈ 170 µM) | 6 mm | 75 µg/mL (≈ 196 µM) | 12 mm
Cc1cccc(/C=C/C(=O)c2cc(Cl)sc2Cl)c1 | 65 µg/mL (≈ 219 µM) | 14 mm | 10 mm | 20 mm | 20 mm | 10 mm | 11 mm | 51.1 µg/mL (≈ 172 µM) | 6 mm | 42.3 µg/mL (≈ 142 µM) | 22 mm
O=C(/C=C/c1ccc(Cl)cc1)c1ccc(N2CCNCC2)cc1 | 60 µg/mL (≈ 184 µM) | 14 mm | 18 mm | 22 mm | 12 mm | 14 mm | 18 mm | 55 µg/mL (≈ 168 µM) | 16 mm | 60 µg/mL (≈ 184 µM) | 20 mm
O=C(/C=C/c1cccc([N+](=O)[O-])c1)c1ccc(N2CCNCC2)cc1 | 16.8 µg/mL (≈ 49.8 µM) | 18 mm | 16 mm | 26 mm | 20 mm | 14 mm | 24 mm | 6.75 µg/mL (≈ 20 µM) | 18 mm | 18.6 µg/mL (≈ 55 µM) | 18 mm
Cc1ccc(/C=C/C(=O)c2cc(Cl)sc2Cl)cc1 | 80 µg/mL (≈ 269 µM) | 12 mm | 16 mm | 16 mm | 6 mm | 8 mm | 12 mm | 70 µg/mL (≈ 236 µM) | 9 mm | 70 µg/mL (≈ 236 µM) | 10 mm
COc1cc(/C=C/C(=O)c2cc(Cl)sc2Cl)cc(OC)c1OC | 45.1 µg/mL (≈ 121 µM) | 20 mm | 6 mm | 14 mm | 14 mm | 6 mm | 12 mm | 78 µg/mL (≈ 209 µM) | 12 mm | 40.1 µg/mL (≈ 108 µM) | 22 mm
O=C(/C=C/c1cccc([N+](=O)[O-])c1)c1cc(Cl)sc1Cl | 50 µg/mL (≈ 152 µM) | 14 mm | 18 mm | 22 mm | 16 mm | 20 mm | 24 mm | 5.97 µg/mL (≈ 18.2 µM) | 18 mm | 50 µg/mL (≈ 152 µM) | 12 mm
O=C(/C=C/C=C/c1ccccc1)c1cc(Cl)sc1Cl | 60 µg/mL (≈ 194 µM) | 16 mm | 8 mm | 16 mm | 20 mm | 7 mm | 9 mm | 75 µg/mL (≈ 243 µM) | 11 mm | 55.6 µg/mL (≈ 180 µM) | 16 mm
O=C(O)c1cn(C2CC2)c2cc(N3CCNCC3)c(F)cc2c1=O [CIPROFLOXACIN] |  |  |  |  | 24 mm | 24 mm | 22 mm |  | 24 mm |  | 
OC(Cn1cncn1)(Cn1cncn1)c1ccc(F)cc1F [FLUCONAZOLE] | 50 µg/mL (≈ 163 µM) | 29 mm | 29 mm |  |  |  |  | 50 µg/mL (≈ 163 µM) |  | 50 µg/mL (≈ 163 µM) | 29 mm

Reference: ChEMBL document CHEMBL1149705, “Synthesis and antimicrobial evaluation of new chalcones containing piperazine or 2,5-dichlorothiophene moiety” (2007)
